pIC50: −log10 of the molar value.
Tests used:
[1] = system: Pneumocystis carinii; assay: Antimicrobial activity against Pneumocystis carinii assessed as ATP levels after 72 hrs by luciferase assay; type: functional, organism-based
In short: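 P. carinii organism preparations screened before use for microbial contamination, ATP content, karyotype and host cell content. Compounds incubated with organisms for 72 h, then ATP measured as relative light units. Each concentration tested in triplicate wells and averaged, with triplicate runs using separate organism isolation batches. Activity averaged from at least three determinations.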

[2] = system: Plasmodium falciparum; assay: Antiplasmodial activity against chloroquine-resistant Plasmodium falciparum W2; type: functional, organism-based
In short: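 Parasite development assay against P. falciparum W2, run by the authors' earlier method. Values in μM, each the average of at least three determinations.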

[3] = Half life of hydrolysis in buffer at pH 7.4; type: ADME
In short: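 Hydrolytic stability followed in pH 7.4 buffer at 37 °C; half-life derived from the decay.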

## COc1cc(NC(C)CCCN2C(=O)[C@H](Cc3ccccc3)NC2(C)C)c2ncccc2c1 (some centres not stated)
[1]; Pneumocystis carinii, 72 h
  pIC50: 4.49
[2]
  pIC50: < 4.30

## COc1cc(NC(C)CCCN2C(=O)[C@H](C(C)C)NC23CCCCCC3)c2ncccc2c1 (some centres not stated)
[1]; Pneumocystis carinii, 72 h
  pIC50: 5.22
[2]
  pIC50: 5.05
[3]
  half-life: > 240 h

## COc1cc(NC(C)CCCN2C(=O)[C@H](C(C)C)NC23CCCCC3)c2ncccc2c1 (some centres not stated)
[1]; Pneumocystis carinii, 72 h
  pIC50: 4.59
[2]
  pIC50: < 4.30

## COc1cc(NC(C)CCCN2C(=O)[C@H](C(C)C)NC23CCCC3)c2ncccc2c1 (some centres not stated)
[1]; Pneumocystis carinii, 72 h
  pIC50: 4.64
[2]
  pIC50: < 4.30

## COc1cc(NC(C)CCCN2C(=O)[C@H](Cc3ccccc3)NC23CCCC3)c2ncccc2c1 (some centres not stated)
[1]; Pneumocystis carinii, 72 h
  pIC50: 4.92
[2]
  pIC50: < 4.30

## COc1cc(NC(C)CCCN2C(=O)[C@H](C)NC2(C)C)c2ncccc2c1 (some centres not stated)
[1]; Pneumocystis carinii, 72 h
  pIC50: 3.65
[2]
  pIC50: < 4.30

## COc1cc(NC(C)CCCN2C(=O)[C@H](CC(C)C)NC23CCCCCC3)c2ncccc2c1 (some centres not stated)
[1]; Pneumocystis carinii, 72 h
  pIC50: 5.39
[2]
  pIC50: 5.58

## COc1cc(NC(C)CCCN2C(=O)[C@H](C)NC23CCC(C)CC3)c2ncccc2c1 (some centres not stated)
[1]; Pneumocystis carinii, 72 h
  pIC50: 4.64

## COc1cc(NC(C)CCCN2C(=O)CNC23CCCCC3)c2ncccc2c1 (configuration not stated)
[1]; Pneumocystis carinii, 72 h
  pIC50: 4.37
[2]
  pIC50: < 4.30

## COc1cc(NC(C)CCCN2C(=O)[C@H](C)NC23CCCCCC3)c2ncccc2c1 (some centres not stated)
[1]; Pneumocystis carinii, 72 h
  pIC50: 5.72
[2]
  pIC50: 5.62

## COc1cc(NC(C)CCCN2C(=O)CNC2(C)C)c2ncccc2c1 (configuration not stated)
[1]; Pneumocystis carinii, 72 h
  pIC50: 4.64
[2]
  pIC50: 5.04

## COc1cc(NC(C)CCCN2C(=O)[C@H](C(C)C)NC2(C)C)c2ncccc2c1 (some centres not stated)
[1]; Pneumocystis carinii, 72 h
  pIC50: 4.40
[2]
  pIC50: < 4.30

## COc1cc(NC(C)CCCN2C(=O)C(Cc3ccccc3)NC2c2ccccc2C)c2ncccc2c1 (stereo in doubt; 2m1)
[1]
  pIC50: 4.68

## COc1cc(NC(C)CCCN2C(=O)C(Cc3ccccc3)NC2c2ccccc2C)c2ncccc2c1 (stereo in doubt; 2m2)
[1]; Pneumocystis carinii, 72 h
  pIC50: 4.89

## COc1cc(NC(C)CCCN)c2ncccc2c1 (configuration not stated) [PRIMAQUINE]
[1]; Pneumocystis carinii, 72 h
  pIC50: 5.60

— ChEMBL document CHEMBL1142287, “Anti-Pneumocystis carinii and antiplasmodial activities of primaquine-derived imidazolidin-4-ones” (Bioorg Med Chem Lett, 2008)
